# Results of several laboratories.
# Protocols differ between the studies behind these lines.
# Cell line: HepG2
# Effect on: cell growth or viability
Compound,method,time,IC50
Oc1ccccc1-c1nc2ccccc2[nH]1,MTT,48 h,68.3 µM
CCCCc1ccc2[nH]c(NC(=O)OC)nc2c1,CCK-8,72 h,0.044 µM
COc1cc2ncnc(Nc3ccc(F)c(Cl)c3)c2cc1NC(=O)N/N=C/c1cccn1CCCN1CCN(C)CC1,MTT,72 h,0.08 µM
CC1=C(O)C(=O)C=C2C1=CC=C1[C@@]2(C)CC[C@@]2(C)[C@@H]3C[C@](C)(C(=O)OCCCO)CC[C@]3(C)CC[C@]12C,MTT,48 h,0.75 µM
COc1cc2ncnc(Nc3ccc(F)c(Cl)c3)c2cc1NC(=O)N/N=C/c1cccn1CCN1CCCC1,MTT,72 h,0.16 µM
CNC(=O)c1cc(Oc2ccc(NC(=O)Nc3ccc(Cl)c(C(F)(F)F)c3)cc2)ccn1,MTT,24 h,16.9 µM
CCOc1ccc(-c2nc3ccccc3[nH]2)cc1,MTT,48 h,43.1 µM
COc1cc2ncnc(Nc3ccc(F)c(Cl)c3)c2cc1NC(=O)N/N=C/CN1CCCC1,MTT,72 h,2.48 µM
COc1cc2c(Nc3ccc(NC(=O)c4ccccc4)cc3)ncnc2cc1OCCCN1CCOCC1,MTS,72 h,0.6 µM
Cc1ccc2nc(-c3ccc(N(C)C)cc3)[nH]c2c1,MTT,48 h,35.1 µM
Nc1ncnc2c1ncn2[C@@H]1O[C@H](CO)[C@@H](O)[C@H]1O,WST-1,48 h,55.1 µM
Oc1cccc(-c2nc3ccccc3[nH]2)c1,MTT,48 h,83 µM
COc1ccc(-c2csc(Nc3ccc4c(O)ncnc4c3)n2)cc1,MTT,,17.3 µM
COc1cccc(-c2nc3ccccc3n2Cc2ccccc2)c1,MTT,,40.7 µM
Oc1c(I)cc(I)c2cccnc12,MTT,48 h,80.1 µM
COc1cc2ncnc(Nc3ccc(F)c(Cl)c3)c2cc1NC(=O)N/N=C/CN1CCN(C)CC1,MTT,72 h,2.23 µM
Cc1ccc(-c2ccc(O)cc2)c(C(=C2C=CC(=O)C=C2)c2ccc(O)cc2)c1C#Cc1ccc(O)cc1,MTT,48 h,16.4 µM
CC1=C(O)C(=O)C=C2C1=CC=C1[C@@]2(C)CC[C@@]2(C)[C@@H]3C[C@](C)(C(=O)OCCCN4C(=O)C5C=CC=CC5C4=O)CC[C@]3(C)CC[C@]12C (stereo partly shown),MTT,48 h,1.27 µM
O=C(N/N=C/c1cccn1CCCN1CCOCC1)Nc1cc2c(Nc3ccc(F)c(Cl)c3)ncnc2cc1O[C@H]1CCOC1,MTT,72 h,1.89 µM
c1ccc2[nH]c(-c3ccncc3)nc2c1,MTT,48 h,87.7 µM
Cc1cc(=O)oc2ccc(-c3cc(-c4ccccc4)nc(N)n3)c(O)c12,MTT,72 h,> 128 µg/mL
O=c1cc(-c2ccc(O)c(O)c2)oc2cc(O)cc(O)c12,WST-1,48 h,15.2 µM
CC1=C(O)C(=O)C=C2C1=CC=C1[C@@]2(C)CC[C@@]2(C)[C@@H]3C[C@](C)(C(=O)OCCCCO)CC[C@]3(C)CC[C@]12C,MTT,48 h,0.63 µM
"Cl.Oc1cccc2c1[nH]c1c(C3=CC4(O)CC/C=C\CCCCN5CCC3C3(CC6/C=C\CCCCN6C43)C5)nccc12 (single isomer, unassigned; (+))",neutral red,48 h,1.5 µg/mL
Cc1ccc(NC(=O)NNC(=O)c2ccc(Nc3nccc(-c4cccnc4)n3)cc2)cc1,MTT,24 h,> 40 µM
O=C(N/N=C/CN1CCOCC1)Nc1cc2c(Nc3ccc(F)c(Cl)c3)ncnc2cc1O[C@H]1CCOC1,MTT,72 h,3.26 µM
Cc1cc(=O)oc2ccc(-c3cc(-c4cccc(Cl)c4)nc(N)n3)c(O)c12,MTT,72 h,> 128 µg/mL
Oc1ncnc2cc(Nc3nc(-c4ccc(C(F)(F)F)cc4)cs3)ccc12,MTT,,5.91 µM
Oc1c(I)cc(Cl)c2cccnc12,MTT,48 h,58.6 µM
CCCCNC(=O)NNC(=O)c1cccc(Nc2nccc(-c3ccncc3)n2)c1,MTT,24 h,> 40 µM
CC(C)C(=O)Nc1ccc([N+](=O)[O-])c(C(F)(F)F)c1,CCK-8,48 h,2.54 µM
CC(=O)O[C@H]1C(=O)[C@@]2(C)[C@H]([C@H](OC(=O)c3ccccc3)[C@]3(O)C[C@H](OC(=O)[C@H](O)[C@@H](NC(=O)c4ccccc4)c4ccccc4)C(C)=C1C3(C)C)[C@]1(OC(C)=O)CO[C@@H]1C[C@@H]2O,,,2 µg/mL
c1cnc2c(c1)ccc1cccnc12,MTT,48 h,> 50 µM
Cc1ccc2nc(-c3ccc(Cl)cc3Cl)[nH]c2c1,MTT,48 h,30.7 µM
O=C(NCCc1ccccc1)NNC(=O)c1ccc(Nc2nccc(-c3cccnc3)n2)cc1,MTT,,5.48 µM
O=c1c(O)c(-c2ccc(O)cc2)oc2cc(O)cc(O)c12,WST-1,48 h,34.4 µM
C=CCNC1=C2C[C@@H](C)C[C@H](OC)[C@H](O)[C@@H](C)/C=C(\C)[C@H](OC(N)=O)[C@@H](OC)/C=C\C=C(/C)C(=O)NC(=CC1=O)C2=O,MTT,,0.086 µM
Nc1nc(-c2ccc(NC(=O)Nc3cc(Br)cc(Br)c3)cc2)c[nH]1,XTT,24 h,47.6 µM
CCCCNC(=O)NNC(=O)c1ccc(Nc2nccc(-c3ccccn3)n2)cc1,MTT,24 h,15.7 µM
Cc1cc(C)n(-c2nc(Nc3ccc(Br)cc3)nc(N3CCOCC3)n2)n1,MTT,72 h,3.01 µM
Oc1ncnc2cc(Nc3nc(-c4ccccc4)cs3)ccc12,MTT,,11.9 µM
COC(=O)CN=c1scc(-c2ccccc2)n1-c1ccccc1[N+](=O)[O-],MTT,,15.4 µM
CC(=O)Oc1ccc2c(c1)C(C)=CC(C)(C)N2Cc1ccccc1,MTT,72 h,36 µM
COc1cc(/C=C/C(=O)c2ccc(NC(=O)c3ccccc3CN3C(=O)c4ccccc4C3=O)cc2)cc(OC)c1OC,MTT,72 h,1.62 µM
O=C(N/N=C/c1cccn1CCN1CCOCC1)Nc1cc2c(Nc3ccc(F)c(Cl)c3)ncnc2cc1O[C@H]1CCOC1,MTT,72 h,1.68 µM
Cc1ccc2nc(-c3cccc(O)c3)[nH]c2c1,MTT,48 h,95.3 µM
CC1(C)[C@@H](O)CC[C@]2(C)[C@H]3C(=O)C=C4[C@@H]5C[C@@](C)(C(=O)O)CC[C@]5(C)CC[C@@]4(C)[C@]3(C)CC[C@@H]12,MTT,48 h,> 100 µM
CC1=C(O)C(=O)C=C2C1=CC=C1[C@@]2(C)CC[C@@]2(C)[C@@H]3C[C@](C)(C(=O)OCCCBr)CC[C@]3(C)CC[C@]12C,MTT,48 h,1.32 µM
O=C(N/N=C/CN1CCCC1)Nc1cc2c(Nc3ccc(F)c(Cl)c3)ncnc2cc1O[C@H]1CCOC1,MTT,72 h,2.09 µM
